# Calb FLC – affects C. albicans growth with fluconazole; AID 1979; actives 0.57% (n = 300,000); growth inhibition, % (no concentration beside the values); C. albicans CaCi-2 (fluconazole-resistant clinical isolate) + fluconazole, Alamar Blue growth, 48 h;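 active = growth inhibition above about 58% in most replicates, limit read from the data, passing the limit was not always enough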;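 note: all wells also contain fluconazole at 8 µg/ml as a sub-toxic cotreatment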
# SR-BI uptake up – SR-BI HDL lipid transfer activation | actives 0.096% (n = 320,000) | AID 504775 | activation, % at 12.5 µM | CHO ldlA[mSR-BI] cells, DiI-HDL uptake fluorescence, 3 h; 100 = double the neutral-control signal;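 active = mean replicate activation of at least 60% and every replicate at or above 60%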
#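 System: LDL receptor-deficient CHO ldlA cells overexpressing murine SR-BI | Timing: 3 h uptake period with compound, 37 °C | Medium: HEPES-buffered (25 mM, pH 7.4) F12 plus 0.5% BSA | Dosing: Single-point compound dose | Signal: Bottom-read fluorescence, 550/595 nm | Read-out: Retained DiI signal reflecting DiI-HDL uptake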
# m5-HT2A agonist – mouse HTR2A agonism via beta-arrestin recruitment; P35363; CHO-K1 mHTR2A beta-arrestin complementation, luminescence; percent of 30 µM serotonin response; activation, % at 7.6 µM; actives 0.66% (n = 360,000); AID 624169;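 active = activation above a run cutoff, the mean activation of all tested compounds plus 3 SD, cut at about 14% in these data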
# Insulin prom up – MIN6 insulin promoter up-regulation; actives 0.3% (n = 190,000); z-score at 5 µM; MIN6 insulin promoter-GFP reporter, high-content imaging; active compounds read high;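 active = z-score above 3 at 5 µM with at least 500 cells counted in the well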
# MIN6 prolif-1 – induces beta-cell replication in MIN6 cells. AID 2380. proliferation, % at 10 µM. actives 0.29% (n = 330,000). MIN6 cells proliferation, ATPlite luminescence, 48 h; cells starved in 0.2% serum; 100% = growth in 10% serum;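 active = compounds whose signal lies at least 3.5 SD above the mean of all wells on their plate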
# SR-BI DiI inh – mouse SR-BI HDL lipid transfer inhibition; Q61009; ldlA[mSR-BI] CHO cells, DiI-HDL uptake fluorescence, 3 h; inhibition, % at 12.5 µM; actives 0.96% (n = 320,000); AID 488896;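 active = mean replicate inhibition of at least 70% and a set share of replicates each scoring 70 or more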
# Target sequence (Q61009 whole entry, looked up): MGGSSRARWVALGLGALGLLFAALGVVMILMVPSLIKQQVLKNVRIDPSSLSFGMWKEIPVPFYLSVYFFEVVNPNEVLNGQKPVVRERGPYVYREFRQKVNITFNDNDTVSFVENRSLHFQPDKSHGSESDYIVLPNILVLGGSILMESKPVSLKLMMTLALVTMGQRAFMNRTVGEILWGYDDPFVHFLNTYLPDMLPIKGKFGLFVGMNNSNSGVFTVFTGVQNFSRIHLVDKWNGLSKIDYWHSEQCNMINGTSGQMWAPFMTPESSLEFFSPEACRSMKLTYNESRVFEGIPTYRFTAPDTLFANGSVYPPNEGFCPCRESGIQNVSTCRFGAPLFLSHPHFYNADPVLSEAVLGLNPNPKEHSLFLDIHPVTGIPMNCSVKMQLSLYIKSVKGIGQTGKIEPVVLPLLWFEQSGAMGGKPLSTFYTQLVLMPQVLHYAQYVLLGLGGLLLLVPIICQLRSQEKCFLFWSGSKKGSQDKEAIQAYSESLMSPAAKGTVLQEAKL
# MIN6 prolif-2 – MIN6 beta-cell replication induction, confirmed; shares compounds with MIN6 prolif-1; 920 tested, under 10 active; AID 463095; proliferation increase, % at 50 µM; MIN6 beta-cell proliferation, ATPlite luminescence, 48 h; cells kept in 0.2% serum; scaled between 0.2% and 10% serum;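 active = proliferation increase above 40% at any of the four tested concentrations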
# Hits are given with their value; - = inactive; ? = inconclusive; . = no result given. An excerpt weighted towards active compounds, which were near 2.4% of everything screened.
SMILES,Calb FLC,SR-BI uptake up,m5-HT2A agonist,Insulin prom up,MIN6 prolif-1,SR-BI DiI inh,MIN6 prolif-2
O=C(NC(=S)NNC(=O)c1ccc(Cl)cc1Cl)c1cccnc1,-,-,-,-,-,-,.
COC(=O)N/N=C/c1ccc(-c2cccc(Cl)c2)o1,?,-,-,-,-,-,.
CCOC(=O)c1c2n(c3ccc(O)cc13)CCC2,-,-,-,-,9.1,-,-
O=C(CCS(=O)(=O)c1cccc2nsnc12)N1CCN(Cc2ccc3c(c2)OCO3)CC1,-,-,-,-,-,-,.
C/C=C/C(=O)OCC(=O)Nc1cccc(S(=O)(=O)NC2=NCCCCC2)c1,-,-,-,-,-,-,.
NC(=O)C1CCN(CC(=O)Nc2ccccc2Sc2ccccc2)CC1,-,-,-,-,7.1,-,-
COc1ccc(-c2n[nH]c(=S)n2C2CCCCC2)cc1,-,-,-,-,7.6,-,-
CN(C(=O)CN1CCCCCC1)c1c(N)n(Cc2ccccc2)c(=O)[nH]c1=O,.,-,-,.,12,-,-
COc1ccc(NC(=O)c2ccccc2NS(=O)(=O)c2ccc(C)cc2)c([N+](=O)[O-])c1,-,-,-,-,6.2,-,-
CCOc1ccc(S(=O)(=O)N2CCN(C(=O)c3cc(C4CC4)nn3-c3ccccc3)CC2)cc1,.,-,-,.,-,-,.
COC(=O)c1ccccc1NC(=O)CSc1ccc(C)cc1,-,-,-,.,7.3,-,-
CC(C)(CN1CCc2ccccc2C1)NS(=O)(=O)c1ccccc1,-,.,-,-,7.7,.,-
Cc1ccccc1NC(=O)CN1C(=O)NC(C)(c2ccc3c(c2)OCO3)C1=O (stereo not given),-,-,-,-,-,-,.
Cc1cc(NS(=O)(=O)c2ccc(NC(=O)CCN3C(=O)c4ccccc4C3=O)cc2)no1,-,-,-,-,-,-,.
Cc1c(C(=O)N(C)Cc2ccc(F)cc2)sc(=O)n1Cc1ccc(Cl)c(Cl)c1,.,.,-,.,.,.,.
CN(c1ncnc(N)c1[N+](=O)[O-])C1CCCCC1,-,-,-,.,25,-,-
COc1ccc(OC)c(S(=O)(=O)Nc2cc3c4c(c2)C(C)C(=O)N4CCC3)c1 (stereo not given),-,-,-,.,-,-,.
Cn1c(=O)c2c(ncn2CC(=O)NC2CCCCC2)n(C)c1=O,-,-,-,.,11.3,-,-
O=[N+]([O-])c1cc2c(cc1Br)-c1ccccc1C2,.,.,-,.,.,.,.
Cc1ccc(C2=CC(c3ccccc3)n3ncnc3N2)cc1 (stereo not given),-,-,-,.,12.1,-,-
CCc1sc(C(=O)N(CCOC)c2c(N)n(Cc3ccccc3)c(=O)[nH]c2=O)cc1C,.,.,-,.,.,.,.
O=c1[nH]c2ccc(Cl)cc2c(=O)n1Cc1ccco1,-,-,-,-,7.2,-,-
CC(O)CNc1cc(N)c([N+](=O)[O-])cc1[N+](=O)[O-] (stereo not given),-,-,-,-,0.0,-,-
CCOC(=O)C1(C)CCCN1C(=O)c1csnn1 (stereo not given),.,.,-,.,.,.,.
COc1ccc(NC(=O)CCC2CCCCC2)cc1S(=O)(=O)N1CCCCC1,-,-,-,-,-,-,.
SMILES,Calb FLC,SR-BI uptake up,m5-HT2A agonist,Insulin prom up,MIN6 prolif-1,SR-BI DiI inh,MIN6 prolif-2
COC(=O)c1c(C)[nH]c(C(=O)COC(=O)CCc2ccc(OC)c(OC)c2)c1C,.,.,-,.,.,.,.
O=C1C=C(c2ccccc2)C(c2ccccc2)C1 (stereo not given),.,-,-,.,.,-,.
Cc1ccc(C(=O)NNC(=O)C2CCN(S(=O)(=O)c3ccc(Cl)cc3)CC2)cc1,-,-,-,.,-,-,.
N#CC(C#N)=C1NC2(CCCCC2)Cc2ccccc21,-,-,-,-,5.2,-,-
CC(=O)Nc1ccc(Oc2cnccn2)cc1,-,-,-,-,0.0,-,-
C/C(=N\NS(=O)(=O)c1ccc(C)cc1)c1cc2ccccc2oc1=O,-,-,-,-,8.4,-,-
CC(=O)Cn1nnc2sc3c(c2c1=O)CCC(C(C)(C)C)C3 (stereo not given),-,-,-,-,-,-,.
CCN(CC)c1ncnc2scc(C3COc4ccccc4O3)c12 (stereo not given),-,-,-,-,-,-,.

# From PubChem BioAssay
